Results from ChEMBL document CHEMBL4808167, “Design, Synthesis, and Evaluation of Small Molecule Gαq/11 Protein Inhibitors for the Treatment of Uveal Melanoma” (J Med Chem, 2021).
The source made the active and inactive calls. The rule behind the calls is not given here. Starred links: 1 amine or outer side, 2 acyl side, 3 side chain; linkers in the order of their positions; H or OH if unused. Positions of bridges follow the written chain, without caps; N, C: chain ends. Non-standard residues stand in square brackets, D forms with d. Residues, ends and D or L forms follow the SMILES beside them. *: point of attachment. Leu(3R-OH,Nα-propionyl) = CCC(=O)N[C@H](C(=O)*)[C@H](O)C(C)C; X1 = CC(C)[C@@H](O[*:3])[C@H](N[*:1])C(=O)[*:2]; NMeT = CN[C@H](C(=O)O)[C@@H](C)O; dPhLac = O=C(O)[C@H](O)Cc1ccccc1; NMeA = CN[C@@H](C)C(=O)O; NMeDha = C=C(NC)C(=O)O

Assays:
[1] = Antiproliferative activity against human MP41 cells assessed as inhibition of cell growth after 72 hrs by CCK8 assay; assay type: functional, cell-based; conditions: MP41, 72 h
How it was run: (§1)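 92.1 or MP41 cells in RPMI-1640 with 10% FBS were seeded at 3 × 10³ cells/well. Exposed to serial concentrations for 72 h at 37 °C, 5% CO₂. CCK-8 added for 1−4 h, absorbance read at 450 nm. IC₅₀ from concentration−response curve fit, mean ± SD.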

[2] = biological target: T1, GNAQ/GNA11 (Homo sapiens) (UniProt P50148+P29992); assay: Inhibition of Galphaq/11 (unknown origin) expressed in CHO cells coexpressing M1 receptor assessed as reduction in carbachol-induced IP1 accumulation at 10 uM preincubated for 1 hr followed by carbachol stimulation and measured after 1 hr by HTRF assay relative to control; assay type: cell-based; conditions: time 2.0 hrs
GNAQ/GNA11 [3] = biological target: T2, GNAQ/GNA11 (Homo sapiens, UniProt P50148+P29992); assay: Inhibition of Galphaq/11 (unknown origin) expressed in CHO cells coexpressing M1 receptor assessed as reduction in carbachol-induced IP1 accumulation preincubated for 1 hr followed by carbachol stimulation and measured after 1 hr by HTRF assay; assay type: cell-based
T2 sequence (P50148 whole entry): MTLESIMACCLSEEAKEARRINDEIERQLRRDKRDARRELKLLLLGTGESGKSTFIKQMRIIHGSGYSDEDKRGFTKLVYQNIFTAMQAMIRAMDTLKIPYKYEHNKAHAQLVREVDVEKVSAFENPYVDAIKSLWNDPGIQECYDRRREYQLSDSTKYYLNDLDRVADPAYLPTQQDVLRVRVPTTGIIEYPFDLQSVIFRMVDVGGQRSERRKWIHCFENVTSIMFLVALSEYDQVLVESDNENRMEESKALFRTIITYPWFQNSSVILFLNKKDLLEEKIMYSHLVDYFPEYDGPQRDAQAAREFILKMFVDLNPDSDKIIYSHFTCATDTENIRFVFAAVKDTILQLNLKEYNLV
T2 sequence (P29992 whole entry): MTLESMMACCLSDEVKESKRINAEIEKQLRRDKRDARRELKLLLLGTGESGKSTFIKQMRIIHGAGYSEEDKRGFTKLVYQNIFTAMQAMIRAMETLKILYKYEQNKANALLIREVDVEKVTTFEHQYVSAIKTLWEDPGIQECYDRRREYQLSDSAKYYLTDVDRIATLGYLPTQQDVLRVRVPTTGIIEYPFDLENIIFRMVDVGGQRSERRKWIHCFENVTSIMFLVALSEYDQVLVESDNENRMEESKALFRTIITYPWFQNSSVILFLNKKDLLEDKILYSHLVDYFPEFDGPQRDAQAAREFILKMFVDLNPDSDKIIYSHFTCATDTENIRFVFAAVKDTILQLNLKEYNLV

[4] = Antiproliferative activity against human 92.1 cells assessed as inhibition of cell growth after 72 hrs by CCK8 assay; assay type: functional, cell-based; conditions: Homo sapiens, 921, 72 h; how it was run: as §1
921 [5] = assay: Inhibition of cell invasion in human 921 cells at 5 to 15 uM incubated for 48 hrs by transwell assay; assay type: functional, cell-based; conditions: dose 5-15 µM
How it was run: (§2)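 92.1 or MP41 cells (1 × 10⁴/well) seeded in serum-free medium in the upper transwell chamber, with 20% FBS medium below. Left overnight, then treated 48 h. Non-migrated cells swabbed off; cells on the lower side stained with crystal violet 30 min and counted by light microscopy (×40 for migration, ×100 for invasion). Mean ± SD, n = 3.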

MP41 [6] = assay: Inhibition of cell migration in human MP41 cells at 30 uM incubated for 48 hrs by Transwell migration assay; assay type: functional, cell-based
How it was run: (§3)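 Transwell migration: 92.1 and MP41 cells (RPMI-1640, 10% FBS) seeded 1 × 10⁴/well in upper chamber in serum-free medium, 20% FBS medium below; overnight at 37 °C, then compound for 48 h. Non-migrated cells swabbed off; lower cells crystal violet-stained 30 min, counted by light microscopy. Mean SD of three independent experiments.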

[7] = biological target: T1, GNAQ/GNA11 (Homo sapiens); assay: Binding affinity to Galphaq/11 (unknown origin) expressed in HEK293 cells cotransfected with AT1R/Galphaq-RLuc8/ Ggamma2-venus/Gbeta1 assessed as inhibition of Ang-II induced-BRET signal at 100 uM preincubated for 1 hr followed by Ang-II addition by BRET assay; assay type: cell-based
How it was run: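 HEK293 cells transiently transfected with AT₁R, Gαq-RLuc8, Gγ2-Venus and untagged Gβ1. Replated 24 h later, washed with HBS, starved 10 min, then pretreated with compound for 1 h at 37 °C. AngII added, followed by coelenterazine. BRET ratio taken as Venus emission (520−570 nm) over RLuc8 emission (370−480 nm). Mean ± SD, n = 3.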

[8] = biological target: T1, GNAQ/GNA11 (Homo sapiens); assay: Inhibition of Galphaq/11 (unknown origin) expressed in HEK293 cells cotransfected with AT1R assessed as inhibition of Ang-II induced calcium release at 100 uM preincubated for 30 mins followed by Ang-II addition by Fluo-4AM dye based fluorescence assay; assay type: cell-based
How it was run: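 HEK293 cells transfected with AT₁R, washed in HBSS with 0.1% BSA and loaded with Fluo-4 AM for 1 h at 37 °C. Washed, then pretreated with compound at 100 μM for 30 min. AngII at varying concentrations added 20 s into the fluorescence recording. Mean ± SD, n = 3.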

921 [9] = assay: Inhibition of cell migration in human 921 cells at 15 uM incubated for 48 hrs by transwell migration assay; assay type: functional, cell-based; how it was run: as §2
MP41 [10] = assay: Inhibition of cell migration in human MP41 cells at 15 uM incubated for 48 hrs by transwell migration assay; assay type: functional, cell-based; how it was run: as §3
MP41 [11] = assay: Inhibition of cell invasion in human MP41 cells at 5 to 15 uM incubated for 48 hrs by transwell assay; assay type: functional, cell-based; conditions: dose 5-15 µM; how it was run: as §2
GNAQ/GNA11 [12] = biological target: T2, GNAQ/GNA11; assay: Inhibition of Galphaq/11 (unknown origin); assay type: protein assay
How it was run: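 Carbachol-stimulated IP₁ accumulation in CHO cells stably expressing the M₁ receptor, read by HTRF. Cells (2 × 10⁴/well) in assay buffer with 0.2% BSA were preincubated with compound for 1 h at 37 °C. Carbachol (final 9 μM, ~EC₈₀) was then added with LiCl (final 20 mM) for 1 h at 37 °C plus 1 h at room temperature. Values are % inhibition at 10 μM or IC₅₀, three independent experiments.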

[13] = Antitumor activity against human MP41 cells xenografted in nude BALB/c mouse assessed as tumor growth inhibition at 10 mg/kg, ip administered for once daily for 21 days and measured every 3 days; assay type: functional; conditions: 504 h, time 21 day, read-out: TGI
How it was run: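 MP41 tumours were passaged subcutaneously mouse-to-mouse in nude BALB/c mice (6−8 weeks, 20−25 g). Tertiary recipients randomized, n = 8/group, given 10 or 30 (mg/kg)/d ip or vehicle for 21 days. Tumour size (V = A × B² × π/6, caliper) and body weight taken every 3 days; tumours excised and weighed on day 22. TGI computed versus the vehicle group.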

CHO [14] = assay: Cytotoxicity against chinese hamster CHO cells overexpressing M1 receptor assessed as cell viability at 5 uM after 2 hrs by CCK8 assay; assay type: cell-based, Cricetulus griseus
How it was run: (§4)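 CHO cells stably expressing the M₁ receptor were treated with a range of compound concentrations for 2 h or 24 h. Viability measured by CCK-8 and given as percentage. Mean ± SD of three independent experiments.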

CHO [15] = assay: Cytotoxicity against chinese hamster CHO cells overexpressing M1 receptor assessed as cell viability at 1.25 to 20 uM after 2 to 24 hrs by CCK8 assay; assay type: cell-based, Cricetulus griseus; conditions: dose lower 1.25 µM, time lower 2 hrs, dose upper 20 µM, time upper 24 hrs; how it was run: as §4
CHO [16] = assay: Induction of morphological changes in chinese hamster CHO cells overexpressing M1 receptor at 10 to 20 uM after 2 hrs by light microscopic analysis; assay type: cell-based, Cricetulus griseus; conditions: dose 10-20 µM
How it was run: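 CHO-M₁ cells were treated with compound at 10 or 20 μM for 2 h, and changes in cell morphology were examined by microscopy.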

Compound | IC50 [1] | inhibition [2] | IC50 (GNAQ/GNA11 [3]) | IC50 [4] | inhibition 921 [5] | inhibition (MP41 [6]) | Activity [7] | Activity [8] | inhibition 921 [9] | inhibition (MP41 [10]) | inhibition (MP41 [11]) | IC50 (GNAQ/GNA11 [12]) | inhibition in vivo at 10 mg/kg [13] | Activity (CHO [14]) | Activity (CHO [15]) | Activity (CHO [16])
N[C@@H](Cc1ccc(O)cc1)C(=O)N1CCn2cc(-c3ccccc3)nc2[C@@H]1CC1CCCCC1 | 22.6 µM | 34% | 48.6 µM | 10.7 µM |  |  |  |  |  |  |  |  |  |  |  | 
N[C@@H](CS)C(=O)N1CCn2cc(-c3ccccc3)nc2[C@@H]1CC1CCCCC1 | 2.3 µM | 32.6% |  | 4.8 µM | Active | Active | Active | inactive | Active | Active | Active |  |  |  |  | 
C=C1C(=O)N[C@@H](C)C(=O)N(C)[C@@H](C)C(=O)N[C@@H]([C@H](OC(=O)[C@@H](NC(=O)CC)[C@H](O)C(C)C)C(C)C)C(=O)N(C)[C@@H]([C@@H](C)OC)C(=O)O[C@H](C(C)C)[C@H](NC(C)=O)C(=O)O[C@H](Cc2ccccc2)C(=O)N1C (Ac-[X1][dPhLac][NMeDha]A[NMeA][X1](Leu(3R-OH,Nα-propionyl))[NMeT](Me); ester 1-C) |  |  |  |  |  |  |  |  |  |  |  | 0.032 µM |  |  |  | 
N[C@H](CSSC[C@@H](N)C(=O)N1CCn2cc(-c3ccccc3)nc2[C@@H]1CC1CCCCC1)C(=O)N1CCn2cc(-c3ccccc3)nc2[C@@H]1CC1CCCCC1 | 10.5 µM | 25.8% |  | 6.8 µM | Active | Active | Active | inactive | Active | Active | Active |  | 35.9% | Toxic | Toxic | Toxic
